We go through 19 molecules from ChEMBL document CHEMBL4808228, “Synthesis of novel 1,2,4-trioxanes and antimalarial evaluation against multidrug-resistant Plasmodium yoelii nigeriensis” (2021).

Common to all, as to type: functional
The test system of experiment [1] is Plasmodium yoelii. As to the kind of experiment: Antimalarial activity against multidrug-resistant Plasmodium yoelii infected in Swiss mouse assessed as inhibition of parasitemia at 48 mg/kg, po for 4 days measured on day 4 relative to control. The following applies: 96 h, time 4 day. The essentials:
(§1)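 Swiss mice (25 ± 1 g), five per dose, were infected with 1 X 10⁶ parasitized RBC on day 0. Dosing was oral on days 0–3, twice daily, in groundnut oil (0.1 ml per dose). Day-4 thin-smear parasitaemia gave % suppression = [(C−T)/C] × 100 versus the control group. 100% meant no parasites in 50 oil immersion fields.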

The subject of experiment [2] is Plasmodium yoelii. As to the kind of experiment: Antimalarial activity against multidrug-resistant Plasmodium yoelii infected in Swiss mouse assessed as inhibition of parasitemia at 48 mg/kg, im for 4 days measured on day 4 relative to control. To be noted: 96 h, time 4 day. The essentials: (§2)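 In this im regimen, mice (Swiss, 25 ± 1 g; n = 5 per dose) received 1 X 10⁶ parasitized RBC on day 0 and were treated on days 0–3 in two divided daily doses. Parasitaemia on day 4 was read from thin blood smears, and suppression = [(C−T)/C] × 100 relative to the control group. Full suppression meant none seen in 50 oil immersion fields.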

Experiment [3] deals with Plasmodium yoelii. Kind of experiment: Antimalarial activity against multidrug-resistant Plasmodium yoelii infected in Swiss mouse assessed as animal survival at 48 mg/kg, po for 4 days and measured for 28 days. To be noted: 672 h, time 28 day. The essentials: (§3)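 Swiss mice (25 ± 1 g) were inoculated with 1 X 10⁶ parasitized RBC on day 0. Groups of five were dosed orally on days 0–3 in two divided daily doses, in groundnut oil, 0.1 ml per dose. Thin blood smears were read on days 4–28, and mice without patent infection by day 28 counted as cured. β-Arteether was the positive control.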

The subject of experiment [4] is Plasmodium yoelii. Kind of experiment: Antimalarial activity against multidrug-resistant Plasmodium yoelii infected in Swiss mouse assessed as animal survival at 48 mg/kg, im for 4 days and measured for 28 days. The following applies: 672 h, time 28 day. The essentials: (§4)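 Intramuscular dosing of groups of five Swiss mice (25 ± 1 g) infected on day 0 with 1 X 10⁶ parasitized RBC, on days 0–3 in two divided daily doses. Parasitaemia came from thin blood smears over days 4–28. Animals without patent infection till day 28 were recorded as cured. The strain is resistant to chloroquine, mefloquine and halofantrine.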

Experiment [5] has as its system Plasmodium yoelii. Kind of experiment: Antimalarial activity against multidrug-resistant Plasmodium yoelii infected in Swiss mouse assessed as inhibition of parasitemia at 24 mg/kg, po for 4 days measured on day 4 relative to control. The following applies: 96 h, time 4 day. The essentials:
as §1

Experiment [6] has as its system Plasmodium yoelii. Kind of experiment: Antimalarial activity against multidrug-resistant Plasmodium yoelii infected in Swiss mouse assessed as inhibition of parasitemia at 24 mg/kg, im for 4 days measured on day 4 relative to control. The following applies: 96 h, time 4 day. The essentials: as §2
Experiment [7] concerns Plasmodium yoelii. Kind of experiment: Antimalarial activity against multidrug-resistant Plasmodium yoelii infected in Swiss mouse assessed as animal survival at 24 mg/kg, po for 4 days and measured for 28 days. To be noted: 672 h, time 28 day. The essentials: as §3
Experiment [8] relates to Plasmodium yoelii. As to the kind of experiment: Antimalarial activity against multidrug-resistant Plasmodium yoelii infected in Swiss mouse assessed as animal survival at 24 mg/kg, im for 4 days and measured for 28 days. The following applies: 672 h, time 28 day. The essentials: as §4
Experiment [9] relates to Plasmodium yoelii. Kind of experiment: Antimalarial activity against multidrug-resistant Plasmodium yoelii infected in Swiss mouse assessed as inhibition of parasitemia at 48 mg/kg, im for 4 days measured on day 4 relative to po dosed artemisinin. To be noted: time 4 day.
The subject of experiment [10] is Plasmodium yoelii. As to the kind of experiment: Antimalarial activity against multidrug-resistant Plasmodium yoelii infected in Swiss mouse assessed as inhibition of parasitemia at 48 mg/kg, po for 4 days measured on day 4 relative to po dosed artemisinin. The following applies: time 4 day.
Experiment [11] deals with Plasmodium yoelii. Kind of experiment: Antimalarial activity against multidrug-resistant Plasmodium yoelii infected in Swiss mouse assessed as inhibition of parasitemia at 96 mg/kg, po for 4 days measured on day 4 relative to control. The following applies: 96 h, time 4 day. The essentials: as §1
The test system of experiment [12] is Plasmodium yoelii. Kind of experiment: Antimalarial activity against multidrug-resistant Plasmodium yoelii infected in Swiss mouse assessed as inhibition of parasitemia at 96 mg/kg, im for 4 days measured on day 4 relative to control. To be noted: 96 h, time 4 day. The essentials: as §2
Experiment [13] relates to Plasmodium yoelii. Kind of experiment: Antimalarial activity against multidrug-resistant Plasmodium yoelii infected in Swiss mouse assessed as animal survival at 96 mg/kg, po for 4 days and measured for 28 days. To be noted: 672 h, time 28 day. The essentials: as §3
Experiment [14] concerns Plasmodium yoelii. As to the kind of experiment: Antimalarial activity against multidrug-resistant Plasmodium yoelii infected in Swiss mouse assessed as animal survival at 96 mg/kg, im for 4 days and measured for 28 days. The following applies: 672 h, time 28 day. The essentials: as §4

The inhibition in vivo is the drop in the measured response relative to a control, in per cent. Regarding `C=C(c1ccc(Oc2ccc3ccc(OCCOC(=O)CCC(=O)O)cc3c2)cc1)C1COC2(OO1)C1CC3CC(C1)CC2C3` (centres undefined), the inhibition in vivo at 48 mg/kg with Plasmodium yoelii [1] came out at 77.4%; in the experiment with Plasmodium yoelii [2] it was 58.8%. Moreover, the survival at 48 mg/kg in the experiment on Plasmodium yoelii [3] and in the experiment with Plasmodium yoelii [4] was 0% throughout.
For the molecule `C=C(c1ccc(Oc2ccc3ccc(OCCOC(=O)CCC(=O)O)cc3c2)cc1)C1COC2(CCCCC2)OO1` (centres undefined), the inhibition in vivo at 48 mg/kg with Plasmodium yoelii [1] and with Plasmodium yoelii [2] was 100% each time. Besides, the survival at 48 mg/kg with Plasmodium yoelii [4] was 60%.
With `C=C(c1ccc(Oc2ccc3ccc(OCCOC(=O)CCC(=O)O)cc3c2)cc1)C1COC2(CCCC2)OO1` (centres undefined), the inhibition in vivo at 48 mg/kg in the experiment on Plasmodium yoelii [1] and in the experiment on Plasmodium yoelii [2] was 100% each time. Also, the inhibition in vivo at 24 mg/kg in the experiment on Plasmodium yoelii [5] and in the experiment with Plasmodium yoelii [6] was 100% throughout. Moreover, the survival at 48 mg/kg in the experiment with Plasmodium yoelii [3] and in the experiment on Plasmodium yoelii [4] was 100% in each case. The survival at 24 mg/kg with Plasmodium yoelii [7] came out at 0%; with Plasmodium yoelii [8], 80%. Also, the “fold change (FC)” value with Plasmodium yoelii [9] and in the experiment with Plasmodium yoelii [10] was 2 throughout.
`C=C(c1ccc(Oc2ccc3ccc(OCCO)cc3c2)cc1)C1COC2(OO1)C1CC3CC(C1)CC2C3` (centres undefined): the inhibition in vivo at 48 mg/kg in the experiment with Plasmodium yoelii [1] is 83.2%; with Plasmodium yoelii [2] it was 51.4%. Also, the survival at 48 mg/kg in the experiment on Plasmodium yoelii [3] and with Plasmodium yoelii [4] was 0% throughout.
On to `C=C(c1ccc(Oc2ccc(OCCOC(=O)CCC(=O)O)cc2)cc1)C1COC2(CCCCC2)OO1` (centres undefined), for which the inhibition in vivo at 96 mg/kg in the experiment on Plasmodium yoelii [11] came out at 10%; in the experiment on Plasmodium yoelii [12], 28.4%. Further, the survival at 96 mg/kg in the experiment with Plasmodium yoelii [13] and in the experiment with Plasmodium yoelii [14] was 0% in each case.
Regarding `C=C(c1ccc(Oc2cccc3c(OCCO)cccc23)cc1)C1COC2(CCCC2)OO1` (centres undefined), the inhibition in vivo at 48 mg/kg in the experiment with Plasmodium yoelii [1] was 44.1%; in the experiment with Plasmodium yoelii [2] it was 46.2%. Besides, the survival at 48 mg/kg in the experiment with Plasmodium yoelii [3] and in the experiment on Plasmodium yoelii [4] was 0% each time.
For the molecule `C=C(c1ccc(Oc2cccc3c(OCCOC(=O)CCC(=O)O)cccc23)cc1)C1COC2(CCCC2)OO1` (centres undefined), the inhibition in vivo at 48 mg/kg came to 39.4% in the experiment on Plasmodium yoelii [1] and 28.3% in the experiment on Plasmodium yoelii [2]. The survival at 48 mg/kg with Plasmodium yoelii [3] and in the experiment on Plasmodium yoelii [4] was 0% in each case.
For `C=C(c1ccc(Oc2ccc3ccc(OCCO)cc3c2)cc1)C1COC2(CCCCC2)OO1` (centres undefined), the inhibition in vivo at 48 mg/kg with Plasmodium yoelii [1] amounted to 83.5%; with Plasmodium yoelii [2] it was 71.6%. The survival at 48 mg/kg in the experiment on Plasmodium yoelii [3] and with Plasmodium yoelii [4] was 0% each time.
In the case of `C=C(c1ccc(Oc2cccc3c(OCCOC(=O)CCC(=O)O)cccc23)cc1)C1COC2(OO1)C1CC3CC(C1)CC2C3` (centres undefined), the inhibition in vivo at 48 mg/kg was 27.5% in the experiment on Plasmodium yoelii [1] and 42.2% in the experiment with Plasmodium yoelii [2]. In addition, the survival at 48 mg/kg in the experiment on Plasmodium yoelii [3] and with Plasmodium yoelii [4] was 0% throughout.
For `C=C(c1ccc(Oc2ccc(OCCO)cc2)cc1)C1COC2(CCCCC2)OO1` (centres undefined), the inhibition in vivo at 96 mg/kg with Plasmodium yoelii [11] stood at 45.4%; in the experiment with Plasmodium yoelii [12], 72.4%. The survival at 96 mg/kg with Plasmodium yoelii [13] and with Plasmodium yoelii [14] was 0% throughout.
For the molecule `C=C(c1ccc(Oc2ccc(OCCO)cc2)cc1)C1COC2(OO1)C1CC3CC(C1)CC2C3` (centres undefined), the inhibition in vivo at 48 mg/kg in the experiment on Plasmodium yoelii [1] amounted to 85.5%. The inhibition in vivo at 96 mg/kg in the experiment with Plasmodium yoelii [11] and in the experiment on Plasmodium yoelii [12] was 100% throughout. The survival at 48 mg/kg in the experiment with Plasmodium yoelii [3] is 0%. The survival at 96 mg/kg in the experiment with Plasmodium yoelii [13] stood at 100%; in the experiment on Plasmodium yoelii [14] it was 0%.
As to `C=C(c1ccc(Oc2cccc3c(OCCO)cccc23)cc1)C1COC2(OO1)C1CC3CC(C1)CC2C3` (centres undefined), the results for the inhibition in vivo at 48 mg/kg in the experiment on Plasmodium yoelii [1] and in the experiment on Plasmodium yoelii [2] were 100% and 46.2%, respectively. The values for the survival at 48 mg/kg in the experiment with Plasmodium yoelii [3] and with Plasmodium yoelii [4] were 40% and 0%, respectively.
As for `C=C(c1ccc(Oc2ccc(OCCOC(=O)CCC(=O)O)cc2)cc1)C1COC2(OO1)C1CC3CC(C1)CC2C3` (centres undefined), the inhibition in vivo at 96 mg/kg with Plasmodium yoelii [11] turned out to be 35.6%; with Plasmodium yoelii [12], 100%. In addition, the survival at 96 mg/kg came out at 0% in the experiment with Plasmodium yoelii [13] and 40% with Plasmodium yoelii [14].
The matching figures for `C=C(c1ccc(Oc2ccc(OCCO)cc2)cc1)C1COC2(CCCC2)OO1` (centres undefined): 38.4%, 85.2%, 0% and 0%.
As for `C=C(c1ccc(Oc2cccc3c(OCCO)cccc23)cc1)C1COC2(CCCCC2)OO1` (centres undefined), the inhibition in vivo at 48 mg/kg with Plasmodium yoelii [1] came to 38.2%; in the experiment with Plasmodium yoelii [2] it was 46.2%. For the same molecule, the survival at 48 mg/kg in the experiment with Plasmodium yoelii [3] and in the experiment on Plasmodium yoelii [4] was 0% in each case.
Take `C=C(c1ccc(Oc2cccc3c(OCCOC(=O)CCC(=O)O)cccc23)cc1)C1COC2(CCCCC2)OO1` (centres undefined): the inhibition in vivo at 48 mg/kg in the experiment with Plasmodium yoelii [1] came out at 49.8%; in the experiment with Plasmodium yoelii [2], 26.6%. Further, the survival at 48 mg/kg with Plasmodium yoelii [3] and in the experiment on Plasmodium yoelii [4] was 0% each time.
For `C=C(c1ccc(Oc2ccc3ccc(OCCO)cc3c2)cc1)C1COC2(CCCC2)OO1` (centres undefined), the inhibition in vivo at 48 mg/kg in the experiment on Plasmodium yoelii [1] and in the experiment with Plasmodium yoelii [2] was 100% in each case. The survival at 48 mg/kg in the experiment with Plasmodium yoelii [3] and in the experiment with Plasmodium yoelii [4] was 80% each time.
`C=C(c1ccc(Oc2ccc(OCCOC(=O)CCC(=O)O)cc2)cc1)C1COC2(CCCC2)OO1` (centres undefined): the inhibition in vivo at 96 mg/kg turned out to be 44.3% in the experiment on Plasmodium yoelii [11] and 77.8% with Plasmodium yoelii [12]. Also, the survival at 96 mg/kg with Plasmodium yoelii [13] and in the experiment on Plasmodium yoelii [14] was 0% throughout.
In the case of `C[C@@H]1CC[C@H]2[C@@H](C)C(=O)O[C@@H]3O[C@@]4(C)CC[C@@H]1[C@]32OO4` [ARTEMISININ], the inhibition in vivo at 96 mg/kg in the experiment with Plasmodium yoelii [11] came to 100%. Moreover, the inhibition in vivo at 48 mg/kg in the experiment with Plasmodium yoelii [2] was 100%. For the same molecule, in the experiment on Plasmodium yoelii [6], the inhibition in vivo at 24 mg/kg was found to be 100%. Also, in the experiment with Plasmodium yoelii [4], the survival at 48 mg/kg amounted to 100%. For the same molecule, in the experiment with Plasmodium yoelii [8], the survival at 24 mg/kg came to 80%.
